Results from ChEMBL document CHEMBL1134507, “Potential new antitumor agents from an innovative combination of demethylcantharidin, a modified traditional Chinese medicine, with a platinum moiety” (J Med Chem, 2001).
Calls of active or inactive are those of the source. The rule behind the calls is not given here.

Assays:
[1] = system: L1210; assay: Cytotoxicity against Cisplatin-resistant L1210-resistant mouse leukemia, assessed by MTT assay after 72 hr of compound exposure (resistance level); format: functional, cell-based
Outline: (§1)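 MTT cytotoxicity assay run on cisplatin-sensitive parental cells and cisplatin-resistant sublines. Drug exposure was 72 h for L1210 and 96 h for NCI:H460. IC50 determined for each cell line. Fold resistance = IC50 in resistant cells divided by IC50 in parental cells.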

[2] = system: L1210; assay: Cytotoxicity against […]sensitive mouse leukemia, assessed by MTT assay after 72 hr of compound exposure; format: functional, cell-based; outline: as §1
[3] = system: L1210; assay: Growth inhibitory activity against L1210 mouse leukemia cancer cell line; format: functional, cell-based
Outline: (§2)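 Tetrazolium (MTT) assay. Drug treatment began 24 h after cell seeding, exposure lasted 72 h, and the MTT test followed. Read-out was IC50.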

[4] = system: MDA-MB-231; assay: Growth inhibitory activity against MDA-MB-231 human breast cancer cell line; format: functional, cell-based; outline: as §2
[5] = system: Mus musculus; assay: Toxicity in male nude mice measured as N (no. of deaths), at 2 mg/kg (ip) given on days 1, 5 and 9; format: organism-based; set-up: dose 2 mg/kg; conditions: in vivo
Outline: (§3)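 SK-Hep-1 human liver tumor cells inoculated sc into male nude mice. Dosing began once tumors reached 5 mm × 5 mm, given ip on days 1, 5 and 9. Vehicle was normal saline for the reference platinum drug and 5% dextrose for the other Pt complexes. Controls received saline or 5% dextrose. Recorded: T/C (%), body-weight change at nadir, and deaths per group.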

[6] = system: Mus musculus; assay: Toxicity in male nude mice measured as N (no. of deaths), at 4 mg/kg (ip) given on days 1, 5 and 9; format: organism-based; set-up: dose 4 mg/kg; conditions: in vivo; outline: as §3
[7] = system: Mus musculus; assay: Toxicity in male nude mice measured as N (no. of deaths), at 8 mg/kg (ip) given on days 1, 5 and 9; format: organism-based; set-up: dose 8 mg/kg; conditions: in vivo; outline: as §3
[8] = system: Mus musculus; assay: Toxicity in male nude mice measured as N (no. of deaths), at 10 mg/kg (ip) given on days 1, 5 and 9; format: organism-based; set-up: dose 10 mg/kg; conditions: in vivo; outline: as §3
[9] = system: NCI-H460; assay: Growth inhibitory activity against NCI-H460 human lung cancer cell line; format: functional, cell-based; outline: as §2
[10] = system: NCI-H460; assay: Cytotoxicity against NCI-H460-resistant Human Nonsmall Cell Lung Cancer cell line assessed by MTT assay after 96 hr of compound exposure (resistance level); format: functional, cell-based; outline: as §1
[11] = system: NCI-H460; assay: Cytotoxicity against NCI-H460-sensitive Human Nonsmall Cell Lung Cancer cell line assessed by MTT assay after 96 hr of compound exposure; format: functional, cell-based; outline: as §1
[12] = system: NTERA-2-cl-D1; assay: Growth inhibitory activity against […]-cl-D1 human testicular cancer cell line; format: functional, cell-based; outline: as §2
[13] = system: SK-HEP1; assay: Growth inhibitory activity against SK-Hep1 human liver cancer cell line; format: functional, cell-based; outline: as §2
[14] = system: SK-OV-3; assay: Growth inhibitory activity against SK-OV-3 human ovarian cancer cell line; format: functional, cell-based; outline: as §2
[15] = system: COLO 320DM; assay: Growth inhibitory activity against COLO-320-DM human colon cancer cell line; format: functional, cell-based; outline: as §2
[16] = system: Mus musculus; assay: Ratio of the relative tumor volume in the Tx group over the control group at day 60, at 2 mg/kg dose (ip) given on days 1, 5 and 9 (In vivo antitumor activity in nude mice); format: functional; outline: as §3
[17] = system: Mus musculus; assay: Ratio of the relative tumor volume in the Tx group over the control group at day 60, at 4 mg/kg dose (ip) given on days 1, 5 and 9 (In vivo antitumor activity in nude mice); format: functional; outline: as §3
[18] = system: Mus musculus; assay: Ratio of the relative tumor volume in the Tx group over the control group at day 60, at 8 mg/kg dose (ip) given on days 1, 5 and 9 (In vivo antitumor activity in nude mice); format: functional; outline: as §3
[19] = system: Mus musculus; assay: In vivo antitumor activity in SK-Hep-1 sc-Inoculated Xenograft in male nude mice dosed at 2 mg/kg (ip)on days 1,5 and 9; Not active; format: functional, organism-based; set-up: dose 2 mg/kg; outline: as §3
[20] = system: Mus musculus; assay: In vivo antitumor activity in SK-Hep-1 sc-Inoculated Xenograft in male nude mice dosed at 4 mg/kg (ip)on days 1,5 and 9; Not active; format: functional, organism-based; set-up: dose 4 mg/kg; outline: as §3
[21] = system: Mus musculus; assay: In vivo antitumor activity in SK-Hep-1 sc-Inoculated Xenograft in male nude mice dosed at 8 mg/kg (ip)on days 1,5 and 9; format: functional; outline: as §3
[22] = system: Mus musculus; assay: In vivo antitumor activity in SK-Hep-1 sc-Inoculated Xenograft in male nude mice dosed at 10 mg/kg (ip)on days 1,5 and 9; Acutely toxic; format: functional, organism-based; set-up: dose 10 mg/kg; outline: as §3
[23] = system: Mus musculus; assay: Ratio of the relative tumor volume in the Tx group over the control group at day 60, at 10 mg/kg dose (ip) given on days 1, 5 and 9 (In vivo antitumor activity in nude mice); format: functional, organism-based; set-up: dose 10 mg/kg
[24] = system: Mus musculus; assay: In vivo antitumor activity in SK-Hep-1 sc-Inoculated Xenograft in male nude mice dosed at 4 mg/kg (ip)on days 1,5 and 9; format: functional, organism-based; set-up: dose 4 mg/kg
Outline: (§4)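 Male nude mice bearing subcutaneous SK-Hep-1 human liver tumor xenografts. Dosing started once tumors reached 5 mm × 5 mm, given ip on days 1, 5 and 9. Cisplatin was given in normal saline and other Pt complexes in 5% dextrose; controls received either vehicle. T/C (%), weight change at nadir and deaths recorded.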

[25] = system: Mus musculus; assay: In vivo antitumor activity in SK-Hep-1 sc-Inoculated Xenograft in male nude mice dosed at 10 mg/kg (ip)on days 1,5 and 9; format: functional, organism-based; set-up: dose 10 mg/kg; outline: as §4
[26] = system: L1210; assay: Cytotoxicity against […]resistant mouse leukemia, assessed by MTT assay after 72 h of compound exposure (resistance level); format: functional, cell-based; outline: as §1
[27] = system: Mus musculus; assay: Toxicity in male nude mice measured as N (no. of deaths), at 25 mg/kg (ip) given on days 1, 5 and 9; format: organism-based; set-up: dose 25 mg/kg; conditions: in vivo; outline: as §3
[28] = system: Mus musculus; assay: Toxicity in male nude mice measured as N (no. of deaths), at 50 mg/kg (ip) given on days 1, 5 and 9; format: organism-based; set-up: dose 50 mg/kg; conditions: in vivo; outline: as §3
[29] = system: Mus musculus; assay: Toxicity in male nude mice measured as N (no. of deaths), at 75 mg/kg (ip) given on days 1, 5 and 9; format: organism-based; set-up: dose 75 mg/kg; conditions: in vivo; outline: as §3
[30] = system: Mus musculus; assay: Toxicity in male nude mice measured as N (no. of deaths), at 100 mg/kg (ip) given on days 1, 5 and 9; format: organism-based; set-up: dose 100 mg/kg; conditions: in vivo; outline: as §3
[31] = system: Mus musculus; assay: Toxicity in male nude mice measured as N (no. of deaths), at 120 mg/kg (ip) given on days 1, 5 and 9; format: organism-based; set-up: dose 120 mg/kg; conditions: in vivo; outline: as §3
[32] = system: Mus musculus; assay: Ratio of the relative tumor volume in the Tx group over the control group at day 60, at 25 mg/kg dose (ip) given on days 1, 5 and 9 (In vivo antitumor activity in nude mice); format: functional, organism-based; set-up: dose 25 mg/kg
[33] = system: Mus musculus; assay: Ratio of the relative tumor volume in the Tx group over the control group at day 60, at 75 mg/kg dose (ip) given on days 1, 5 and 9 (In vivo antitumor activity in nude mice); format: functional, organism-based; set-up: dose 75 mg/kg
[34] = system: Mus musculus; assay: Ratio of the relative tumor volume in the Tx group over the control group at day 60, at 100 mg/kg dose (ip) given on days 1, 5 and 9 (In vivo antitumor activity in nude mice); format: functional, organism-based; set-up: dose 100 mg/kg
[35] = system: Mus musculus; assay: Ratio of the relative tumor volume in the Tx group over the control group at day 60, at 120 mg/kg dose (ip) given on days 1, 5 and 9 (In vivo antitumor activity in nude mice); format: functional, organism-based; set-up: dose 120 mg/kg
[36] = system: Mus musculus; assay: In vivo antitumor activity in SK-Hep-1 sc-Inoculated Xenograft in male nude mice dosed at 25 mg/kg (ip)on days 1,5 and 9; Not active; format: functional, organism-based; set-up: dose 25 mg/kg; outline: as §4
[37] = system: Mus musculus; assay: In vivo antitumor activity in SK-Hep-1 sc-Inoculated Xenograft in male nude mice dosed at 50 mg/kg (ip)on days 1,5 and 9; Not active; format: functional, organism-based; set-up: dose 50 mg/kg; outline: as §4
[38] = system: Mus musculus; assay: In vivo antitumor activity in SK-Hep-1 sc-Inoculated Xenograft in male nude mice dosed at 75 mg/kg (ip)on days 1,5 and 9; Not active; format: functional, organism-based; set-up: dose 75 mg/kg; outline: as §4
[39] = system: Mus musculus; assay: In vivo antitumor activity in SK-Hep-1 sc-Inoculated Xenograft in male nude mice dosed at 100 mg/kg (ip)on days 1,5 and 9; format: functional, organism-based; set-up: dose 100 mg/kg; outline: as §4
[40] = system: Mus musculus; assay: In vivo antitumor activity in SK-Hep-1 sc-Inoculated Xenograft in male nude mice dosed at 120 mg/kg (ip)on days 1,5 and 9; format: functional, organism-based; set-up: dose 120 mg/kg; outline: as §4
[41] = system: Mus musculus; assay: Ratio of the relative tumor volume in the Tx group over the control group at day 60, at 50 mg/kg dose (ip) given on days 1, 5 and 9 (In vivo antitumor activity in nude mice); format: functional, organism-based; set-up: dose 50 mg/kg

Compound: CISPLATIN [listing 1 of 2 here]
- IC50 [1]: 14.5 µM
- IC50 [2]: 1.01 µM
- IC50 [3]: 0.51 µM
- IC50 [4]: 65.7 µM
- No. of deaths [5]: 1
- No. of deaths [6]: 4
- No. of deaths [7]: 4
- No. of deaths [8]: 4
- IC50 [9]: 11.3 µM
- IC50 [10]: 4.96 µM
- IC50 [11]: 0.59 µM
- IC50 [12]: 0.19 µM
- IC50 [13]: 54.1 µM
- IC50 [14]: 15.2 µM
- IC50 [15]: 11.9 µM

Compound: O=C1OC(=O)C2C3CCC(O3)C12 (stereo unspecified) [DEMETHYL-CANTHARIDIN]
- T/C [16]: 63.2%
- T/C [17]: 66.1%
- T/C [18]: 34.8%
- Weight change at nadir [19]: inactive
- Weight change at nadir [20]: inactive
- Weight change at nadir [21]: -20%
- Weight change at nadir [22]: Toxic

Compound: CISPLATIN [listing 2 of 2 here]
- T/C [16]: 87.5%
- T/C [17]: 81.1%
- T/C [18]: 47.1%
- T/C [23]: 39.6%
- Weight change at nadir [19]: inactive
- Weight change at nadir [24]: -25%
- Weight change at nadir [21]: -35%
- Weight change at nadir [25]: -40%

Compound: CARBOPLATIN [listing 1 of 2 here]
- IC50 [26]: 138 µM
- IC50 [2]: 17.8 µM
- IC50 [3]: 10.1 µM
- IC50 [4]: 1080 µM
- No. of deaths [27]: 1
- No. of deaths [28]: 2
- No. of deaths [29]: 2
- No. of deaths [30]: 5
- No. of deaths [31]: 4
- IC50 [9]: 60.3 µM
- IC50 [10]: 54.6 µM
- IC50 [11]: 17.8 µM
- IC50 [12]: 2.75 µM
- IC50 [13]: 501 µM
- IC50 [14]: 149 µM
- IC50 [15]: 188 µM

Compound: CARBOPLATIN [listing 2 of 2 here]
- T/C [32]: 87.5%
- T/C [33]: 44.9%
- T/C [34]: 67.8%
- T/C [35]: 62.8%
- Weight change at nadir [36]: inactive
- Weight change at nadir [37]: inactive
- Weight change at nadir [38]: inactive
- Weight change at nadir [39]: -21%
- Weight change at nadir [40]: -40%
- T/C [41]: 109%
